Source: PubChem
The list is not random: actives were taken first. Their share in the collection is about 2.7%.
PAFAH1B2 FP inh: inhibitors of human PAFAH1B2; recombinant PAFAH1B2, FP-rhodamine activity probe, fluorescence polarization; AID 492953; 1.2% of 340,000 active; inhibition, % at 3.39 µM;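 active = inhibition above the mean of all tested compounds plus 3 SD, cut at about 24% in these data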;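 also: 0% = enzyme with DMSO and 100% = wells lacking PAFAH1B2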
PAFAH2 FP inh: inhibitors of human PAFAH2; recombinant PAFAH2, FP-rhodamine activity probe, fluorescence polarization; 0.99% of 340,000 active; inhibition, % at 3.39 µM; Q99487; AID 492956;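 active = inhibition above the mean over all tested compounds plus 3 SD, cut at about 30% in these data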;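 also: inhibitors block probe labeling of enzyme so polarization drops; 0% = enzyme with DMSO and 100% = wells lacking PAFAH2 protein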
pPAFAH inh: inhibitors of human plasma PAF acetylhydrolase (pPAFAH); inhibition, % at 3.39 µM; recombinant pPAFAH, FP-rhodamine probe fluorescence polarization; 1.5% of 330,000 active; Q13093;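 active = inhibition above the mean inhibition across the screen plus 3 SD, cut at about 25% in these data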;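 also: inhibitors block binding of the rhodamine activity-based probe so polarization drops; 0% = enzyme with DMSO and 100% = wells lacking pPAFAH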
Target sequence (Q13093 whole entry, looked up): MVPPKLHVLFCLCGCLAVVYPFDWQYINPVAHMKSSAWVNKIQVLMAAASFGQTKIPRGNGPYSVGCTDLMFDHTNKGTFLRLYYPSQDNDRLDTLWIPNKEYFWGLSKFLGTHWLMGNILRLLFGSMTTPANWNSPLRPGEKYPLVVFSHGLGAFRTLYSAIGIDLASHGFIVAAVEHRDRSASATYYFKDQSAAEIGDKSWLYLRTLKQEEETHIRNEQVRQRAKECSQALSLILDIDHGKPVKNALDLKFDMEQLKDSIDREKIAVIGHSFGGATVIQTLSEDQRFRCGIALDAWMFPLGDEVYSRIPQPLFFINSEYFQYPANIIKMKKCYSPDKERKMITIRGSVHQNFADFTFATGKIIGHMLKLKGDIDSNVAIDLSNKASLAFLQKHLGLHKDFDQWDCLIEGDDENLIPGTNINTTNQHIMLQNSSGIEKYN
PAFAH1B3 FP inh: PAFAH1B3 (human) inhibition; Q15102; recombinant PAFAH1B3, FP-rhodamine probe, fluorescence polarization; inhibition, % at 3.39 µM; 0.28% of 340,000 active;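 active = inhibition above the screen-wide average of all tested compounds plus 3 SD, cut at about 25% in these data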;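 also: 0% = enzyme with DMSO only and 100% = wells lacking PAFAH1B3 protein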
Target sequence (Q15102 whole entry, looked up): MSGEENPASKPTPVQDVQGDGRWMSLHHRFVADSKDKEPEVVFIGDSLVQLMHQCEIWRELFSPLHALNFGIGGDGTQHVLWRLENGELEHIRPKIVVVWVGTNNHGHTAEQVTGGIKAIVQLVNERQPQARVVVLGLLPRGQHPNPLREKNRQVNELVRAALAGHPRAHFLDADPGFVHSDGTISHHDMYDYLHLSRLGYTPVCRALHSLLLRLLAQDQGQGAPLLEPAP
ARFGAP1 inh: inhibitors of rat ARFGAP1. Q62848. 0.26% of 360,000 active. Arfgap1-stimulated ARF1 GTP hydrolysis, GDP FP detection. inhibition, % at 16.5 µM;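 active = inhibition above a per-plate limit, mean inhibition of low control wells plus 3 SD, cut at about 25% in these data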;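 also: 0% = DMSO wells with enzyme and 100% = wells lacking Arfgap1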
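system = rat Arfgap1 catalytic domain, aa 1-136 | technique = FP, GDP Alexa 633 tracer displaced from anti-GDP antibody, 620/688 nm | compound = one concentration, 16.5 µM, DMSO 1.26% | medium = HEPES-based buffer, pH 7.5 | timing = compound-enzyme preincubation 20 min, reaction 120 min, detection 60 min, 25 °C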
ASAP1 GAP inh: ASAP1 ArfGAP inhibition; AID 624377; inhibition, % at 16.5 µM; ASAP1-stimulated ARF1 GTP hydrolysis, GDP FP detection; 0.19% of 360,000 active; in the data active = inhibition above about 25%;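 also: 0% = vehicle with enzyme and substrate and 100% = no enzyme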
PAFAH2 FP conf: PAFAH2 (human) inhibition, confirmed; shares compounds with PAFAH2 FP inh; 65% of 2,300 active; recombinant PAFAH2, FP-rhodamine activity probe, fluorescence polarization; AID 493030; inhibition, % at 3.39 µM;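 active = mean inhibition over three repeats above a set limit taken from the earlier primary screen, cut at about 30% in these data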;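 also: inhibitor blocks binding of rhodamine activity probe so polarization falls; 0% = enzyme with DMSO and 100% = wells lacking PAFAH2 protein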
The depositor's hits bear a star; · = not tested or not shown.

SMILES | PAFAH1B2 FP inh | PAFAH2 FP inh | pPAFAH inh | PAFAH1B3 FP inh | ARFGAP1 inh | ASAP1 GAP inh | PAFAH2 FP conf
O=C(NC(=S)NNC(=O)c1ccccc1O)c1ccco1 | 8 | 53* | 9 | 8 | 3 | 5 | 42*
COc1ccccc1CNC(=O)COC(=O)c1ccc(Cl)c(N)c1 | -1 | 33* | 16 | 1 | 0 | 17 | 35*
COC(=O)[C@]12C[C@H](CC(=O)NCc3ccc(C)o3)C(=O)N(Cc3ccc4c(c3)OCO4)C1=C[C@H](C(C)(C)C)O[C@@H]2C | · | · | · | · | 3 | -5 | ·
CCCCNC(=O)c1onc(CSc2ccccc2CC)c1C(=O)O | 24 | 58* | 12 | 9 | -2 | 6 | 44*
O=C(COC(=O)C1=COCCO1)Nc1ccc(Br)cc1Br | -1 | 58* | 9 | 4 | 7 | -4 | 46*
COC(=O)C1=C(C)N(Cc2cccc(C(F)(F)F)c2)C(=NCc2cc(OC)c(OC)c(OC)c2)NC1c1ccccc1 (stereo not drawn) | · | · | · | · | 15 | -4 | ·
COC(=O)[C@H](Cc1ccccc1)N1CC=CS1(=O)=O | · | · | · | · | 11 | 12 | ·
NS(=O)(=O)c1cccc(NC(=O)CN2C(=O)C(=O)N(Cc3ccccc3)C2=O)c1 | -6 | -6 | 4 | 6 | -7 | 3 | ·
C[C@H]1COc2cccc(N3CCCC3)c2S(=O)(=O)N1 | · | · | · | · | 13 | -11 | ·
N#Cc1c(SCC(N)=O)nsc1SCc1ccccc1Cl | 5 | 3 | 19 | 0 | 0 | 0 | ·
Cc1ccnc(SCC(=O)Nc2oc(-c3ccccc3)c(-c3ccccc3)c2C#N)n1 | -5 | -10 | 1 | 7 | -5 | 3 | ·
CCN(CC)c1ccc(C(=O)OCC(=O)N(C)Cc2ccccc2)cc1 | 1 | 48* | 15 | 4 | 2 | 0 | 36*
CCN(c1ccccc1)S(=O)(=O)c1ccc(OC)c(NC(=O)Cc2ccc(OC)c(OC)c2)c1 | 6 | 1 | 2 | 1 | 4 | -10 | ·
COc1ccccc1CC(=O)Nc1ccc([N+](=O)[O-])cc1O | 11 | 34* | -3 | 5 | -2 | 3 | 15
Oc1cccc(/C=N/N=C/c2cccc(O)c2O)c1O | -8 | -16 | 5 | -4 | 10 | -3 | ·
CCOc1ccc(C(=O)OCC(=O)Nc2cccnc2Cl)cc1OCC | 2 | 74* | 8 | 2 | 9 | 2 | 58*
COc1ccc(C(=O)OCC(=O)Nc2c(C)cccc2C)cc1 | 0 | 67* | 8 | 2 | 20 | 8 | 60*
CC1=C(Nc2ccc(C(=O)O)cc2)C(=O)c2ccccc2C1=O | 6 | 1 | 2 | 13 | -4 | -1 | ·
COc1ccc(-c2[nH]ncc2/C=N/NC(=O)c2ccc(Br)cc2)c(OC)c1 | 5 | -4 | -1 | 6 | 11 | 8 | ·
C[C@@H]1CN(c2ccc(N3CCN(C(=O)OC(C)(C)C)C[C@H]3C)cc2C#N)CCN1Cc1ccccc1 | · | · | · | · | 0 | -9 | ·
CN(C)c1ccc(CNC(=O)CC[C@H]2O[C@@H](n3cnc4c(NC(=O)c5ccccc5)ncnc43)[C@H](O)[C@@H]2O)cc1 | · | · | · | · | 10 | 1 | ·
O=C(COC(=O)c1cc2ccccc2cc1O)NC1CCCCC1 | 3 | 48* | 8 | 5 | 3 | 1 | 33*
Cc1c(C(c2ccc(Br)cc2)c2c(C)n(C)n(-c3ccccc3)c2=O)c(=O)n(-c2ccccc2)n1C | 5 | 37* | 2 | 5 | -6 | 2 | 26
N#CC1=C(S)N(c2ccccc2)C(c2ccco2)NC1=O (stereo not drawn) | 2 | 8 | 4 | 10 | 1 | 5 | ·
N/C(Cc1ccc(Cl)cc1)=N\OC(=O)c1cccc2ccccc12 | -1 | 19 | 7 | 0 | -1 | 8 | ·
SMILES | PAFAH1B2 FP inh | PAFAH2 FP inh | pPAFAH inh | PAFAH1B3 FP inh | ARFGAP1 inh | ASAP1 GAP inh | PAFAH2 FP conf
O=C(NCc1ccccc1)C(=O)NCC1OCCCN1S(=O)(=O)c1cccs1 (stereo not drawn) | 15 | 2 | 9 | -5 | 3 | 8 | ·
O=C(N[C@@H](Cc1cccnc1)C(=O)N1CCC[C@H]1C(=O)NCCc1ccccc1Cl)c1cccs1 | · | · | · | · | 2 | -3 | ·
O=C(COC(=O)c1cccs1)Nc1cccc(S(=O)(=O)NC2=NCCCCC2)c1 | 5 | 48* | 4 | 8 | 8 | -2 | 36*
COc1cc(/C=C/C(=O)OCC(=O)Nc2cc(S(=O)(=O)N(C)C)ccc2Cl)ccc1O | 2 | 60* | 8 | -1 | 1 | -4 | 60*
COc1ccccc1C/C(N)=N/OC(=O)c1ccc2c(c1)OCO2 | 3 | 77* | 0 | 1 | -5 | -3 | 79*
O=C(COC(=O)/C=C/c1ccc(F)cc1)NCc1cccs1 | 2 | 62* | 6 | 5 | 15 | 1 | 47*
CCc1ccc(/C=C2\Oc3c(ccc(O)c3CN3CCN(C)CC3)C2=O)cc1 | 7 | 58* | 1 | 6 | 18 | 16 | 53*
N#C/C(=C\c1ccc(OCc2ccc(C(=O)O)cc2)cc1)C(=O)NCc1ccccc1 | 3 | -11 | 4 | 0 | 12 | 9 | ·
O=C(COC(=O)c1ccccc1OC(F)F)Nc1ccc(N2CCCCC2)cc1 | 3 | 42* | 22 | 10 | -2 | 2 | 37*
CCOC(=O)C1(C)CCCN1C(=O)c1ccc(C(=O)OC)cc1 (stereo not drawn) | · | · | · | · | 9 | 6 | ·
CCOc1ccc(C(=O)OCC(=O)Nc2ccc(SC(F)F)cc2)cc1OCC | 0 | 80* | 11 | -2 | 21 | 11 | 77*
Cc1cccc(NC(=O)COC(=O)c2ccc3c(c2)OCO3)c1C | 2 | 40* | 2 | 10 | -5 | -4 | 42*
N#Cc1ccccc1OCc1cccc(S(=O)(=O)N2CCOCC2)c1 | 6 | 5 | -3 | 3 | 15 | 5 | ·
COc1cc(C(=O)OCC(=O)N2CCCCCC2)c([N+](=O)[O-])cc1OC | 6 | 35* | 3 | 12 | 11 | 4 | 24
CC(=O)NCc1ccc(OCCCN2CCC(C(O)(c3ccccc3)c3ccccc3)CC2)cc1 | · | · | · | · | 3 | 4 | ·
O=C(O)CCN1C(=O)/C(=C/c2ccc(-c3nc4ccccc4s3)o2)SC1=S | 4 | 18 | 14 | 20 | -5 | -2 | ·
O=C(OCc1nnc(-c2ccc([N+](=O)[O-])cc2)o1)c1ccc(F)c(S(=O)(=O)N2CCOCC2)c1 | 5 | 30* | · | -2 | -6 | 6 | 22
CCN(CC)S(=O)(=O)c1ccc(Cl)c(NC(=O)COC(=O)C2CCCCC2)c1 | 7 | 46* | 8 | 3 | 5 | 4 | 31*
O=C(Cc1ccc(-c2ccccc2)cc1)Nc1ncccc1O | 2 | 32* | 21 | 1 | 8 | 1 | 24
Cc1ccc(C(=O)COC(=O)c2ccc(Cl)c(N)c2)s1 | -2 | 32* | 7 | 8 | -5 | 1 | 22
Cc1cc(O)cc(=O)n1-c1ccc(Cl)c(C(F)(F)F)c1 | · | · | · | · | -5 | -2 | ·
